E-selectin induc – induces E-selectin expression in human endothelial cells. HUVEC E-selectin immunofluorescence imaging; normalized: neutral wells 0, TNF-alpha wells 100. P16581. hit rate 0.37% among 260,000. activation, % at 7.58 µM;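 active means mean E-selectin-positive cell signal at least 10% of the positive control, reached in at least 60% of replicates, without over 20% cell loss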
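material = human umbilical vein endothelial cells (HUVEC), E-selectin induction | quantity = 3,000 cells/well | medium = EGM-2 growth medium on 0.1% gelatin-coated wells | technique = immunofluorescence imaging | read-out basis = % PE-positive cells | control set = TNF-alpha positive control, DMSO neutral control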
S100A4 inh HTS – inhibitors of human S100A4 binding to myosin IIA peptide; AID 652163; P26447; inhibition, % at 10.7 µM; S100A4/TAMRA-MyoIIA peptide fluorescence polarization; hit rate 0.14% among 360,000;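 active means mean inhibition of at least 70% across replicates, with every replicate also reaching that level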
Target sequence (P26447 whole entry, looked up): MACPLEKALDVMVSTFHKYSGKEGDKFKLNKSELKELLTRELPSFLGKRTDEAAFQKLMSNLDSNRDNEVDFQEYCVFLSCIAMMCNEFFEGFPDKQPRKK
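Test system: S100A4 monomer protein; Medium: HEPES pH 7.2 with CaCl2, KCl, NaCl, DTT, Triton; Probe or stimulus: TAMRA-labelled myosin IIA heavy-chain peptide probe, 5 nM; Doses: one dose per compound; Times: polarization read 5 min after assay mix addition, stable 5–60 min; Benchmarks: neutral control DMSO, positive control TFP.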
CFTR F508del cor – CFTR F508del correction in bronchial cells. activity (quench increase), % at 7.58 µM. hit rate 0.36% among 350,000. AID 720511. CFBE cells, YFP halide quenching; stimulated with forskolin plus potentiator P3; % fluorescence drop versus neutral controls;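 active means mean added fluorescence quench of at least 8% versus neutral control, with both replicates also reaching 8%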;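 further: cells transiently co-express mutant CFTR-F508del with the halide-sensitive YFP; corrector assay measuring rescue of mutant channel to the surface after 24 h compound exposure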
Env fusion inh – HIV envelope-mediated fusion inhibition | hit rate 1.1% among 360,000 | HeLa-JRFL Env/CEM21 cell fusion, luciferase | inhibition, % at 12.3 µM;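 active means mean replicate inhibition score of at least 50 and every replicate individually at or above 50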
FGF22 binding – binders of recombinant human FGF22 by thermal shift; SYPRO orange fluorescence; percent of sucrose octasulfate shift, DMSO zero; activity (Tm shift, normalised), % at 9.99 µM; hit rate 1.5% among 340,000; Q9HCT0;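 active means mean Tm shift, scaled 0 neutral to 100 positive control, at about 1.3% or above, every replicate too, limit read from the data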
Target sequence (Q9HCT0 whole entry, looked up): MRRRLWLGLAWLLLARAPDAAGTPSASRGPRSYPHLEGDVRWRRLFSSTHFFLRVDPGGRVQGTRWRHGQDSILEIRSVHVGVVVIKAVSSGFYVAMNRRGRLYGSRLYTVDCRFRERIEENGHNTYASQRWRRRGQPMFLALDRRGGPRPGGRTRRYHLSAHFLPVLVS
Large screens that a line does not name were inactive; [ ] = another dose, or the depositor's remark. Only some compounds are listed: those with a hit (about 2.7% of all), similar ones and a draw of the others.

CCOc1ccc(NC(=O)c2ccc(NC(=S)NC3CC3)cc2)cc1	FGF22 binding 1.9 (no result: E-selectin induc)
CCOc1ccc(NC(=O)NC(C)CC)cc1 (configuration not stated)	FGF22 binding 42.9
CC(C)C[C@H]1CN([C@@H](CC(C)C)CN2CCC[C@@H]2CN2C(=S)NC[C@@H]2Cc2ccc(O)cc2)C(=S)N1CCc1ccccc1	CFTR F508del cor 8.8, Env fusion inh inconclusive
CN(C)CCn1nnnc1SCC1=C(C(=O)O)N2C(=O)[C@@H](NC(=O)Cc3csc(N)n3)[C@H]2SC1	none
CC1(C)Cc2ccccc2C(C(Cc2ccccc2)C(N)=O)=N1 (configuration not stated)	FGF22 binding 43
CCN(CC)C(=O)c1sc(NC(=O)c2c(OC)cccc2OC)c(C#N)c1C	none (no result: E-selectin induc)
COc1ccc(CCC(C)NCCc2ccc(Cl)cc2Cl)cc1 (configuration not stated)	Env fusion inh 55 (no result: E-selectin induc)
CCOC(=O)/C(C)=N/NC(=O)c1cccc([N+](=O)[O-])c1	FGF22 binding 44.2 (no result: E-selectin induc)
C[C@@H]1CN([C@@H](C)CO)C(=O)Cc2cc(NS(C)(=O)=O)ccc2O[C@@H]1CN(C)C(=O)Nc1ccc2c(c1)OCO2	none (no result: S100A4 inh HTS)
O=C(Nc1ccc(Oc2ccccc2)cc1)C1CCN(c2c3c(nc4ncnn24)CCC3)CC1	Env fusion inh 103.3 (no result: E-selectin induc, S100A4 inh HTS, CFTR F508del cor, FGF22 binding)
CC[C@]12C(=O)N(C)C[C@H]([C@@H]3C(=O)N(Cc4ccccc4)C(=O)[C@@H]31)N2C(=O)c1ccc(C(C)(C)C)cc1	Env fusion inh 57.5
O=C(CSc1nc(-c2ccccc2)cc(C(F)(F)F)n1)N1CCOCC1	none (no result: E-selectin induc, S100A4 inh HTS, CFTR F508del cor, FGF22 binding)
CNc1cccnc1C=NNC(N)=S	Env fusion inh 81
O=C(Cc1ccccn1)N[C@H]1CC[C@@H](CCn2cc(-c3cccnc3)nn2)O[C@@H]1CO	none
COc1ccc(OC)c(NS(=O)(=O)c2ccc(NC(C)=O)cc2)c1	none (no result: E-selectin induc, S100A4 inh HTS, CFTR F508del cor, FGF22 binding)
CCOc1ccccc1CN1CCN(Cc2ccc(C)o2)C(CCO)C1 (configuration not stated)	FGF22 binding 43.1 (no result: E-selectin induc)
COc1cc(C2C(C#N)=C(N)Oc3c2oc(CO)cc3=O)ccc1OC(C)C (configuration not stated)	none (no result: E-selectin induc, S100A4 inh HTS, CFTR F508del cor, FGF22 binding)
C[C@H]1CN([C@@H](C)CO)C(=O)c2cccc(NS(=O)(=O)c3ccc(Cl)cc3)c2O[C@@H]1CN(C)C(=O)Nc1ccc(C(F)(F)F)cc1	none (no result: Env fusion inh)
FC(F)(F)c1ccc2c(c1)NCC1CCCN21 (configuration not stated)	none
COc1ccc(OC)c(-c2cc(C(=O)Nc3c(C)nn(Cc4ccc(Cl)cc4)c3C)no2)c1	Env fusion inh 87 (no result: E-selectin induc, S100A4 inh HTS, CFTR F508del cor, FGF22 binding)
O=C(C[C@H]1C[C@H]2c3cc(NS(=O)(=O)c4ccc(F)cc4)ccc3O[C@H]2[C@@H](CO)O1)NCc1ccc(-c2ccccc2)cc1	none (no result: FGF22 binding)
CCOC(=O)C1CCN(S(=O)(=O)c2ccc(C)c(C(=O)NC3CCCCC3)c2)CC1	none
O=C(C[C@@H]1C[C@@H]2c3cc(NC(=O)c4ccc5c(c4)OCO5)ccc3O[C@@H]2[C@H](CO)O1)NCc1cccnc1	none
CCOC(=O)c1sc(NC(=O)c2c(CC)noc2C)nc1C	CFTR F508del cor 14
CC1(C(=O)Nc2ccc3c(c2)OCO3)Cc2c(-c3ccc4c(c3)OCO4)ccnc2O1 (configuration not stated)	none
COCC(=O)Nc1ccc2c(c1)C(=O)N(C)C[C@H](OC)[C@H](C)CN(C(=O)NC(C)C)[C@@H](C)CO2	none (no result: Env fusion inh)
CC(C)C#Cc1ccc2c(c1)O[C@@H](CN(C)S(C)(=O)=O)[C@H](C)CN([C@@H](C)CO)S2(=O)=O	none
Cc1noc(C)c1NC(=O)N(C)C[C@@H]1Oc2ccc(N(C)C)cc2C(=O)N([C@@H](C)CO)C[C@@H]1C	none
C[C@H](CO)N1C[C@H](C)[C@H](CN(C)C(=O)Nc2ccc3c(c2)OCO3)OCCCC[C@H](C)Oc2ccc(NC(=O)Nc3ccc(C(F)(F)F)cc3)cc2C1=O	none
CCCNC(=O)N1[C@@H]2c3ccc(-c4ccccc4OC)c(=O)n3C[C@@H]2[C@@H](CO)[C@@H]1C(=O)NC1CCC1	S100A4 inh HTS 116 (no result: Env fusion inh)
O=C(CSc1c[nH]c2ccccc12)NC1CCCC1	none
COc1ccccc1C(=O)Nc1cc(C)on1	none (no result: E-selectin induc)
CCC(CC)COC(=O)C1=C(C)NC(=O)NC1c1cccc([N+](=O)[O-])c1 (configuration not stated)	Env fusion inh 62 (no result: E-selectin induc)
CC(C)(C)OC(=O)N1CCc2onc(-c3ccc(Br)cc3)c2C1=O	Env fusion inh 71.7
COc1cc(C(=O)NCCc2ccc3c(c2)OCO3)cc(OC)c1OC	FGF22 binding 43.9
O=C(/C=C/c1ccco1)NC(=S)Nc1nc(-c2ccc(Cl)cc2)cs1	none (no result: CFTR F508del cor)
COc1ccc(NS(=O)(=O)c2ccc3c(c2)OCCO3)cc1OC	Env fusion inh 93 (no result: E-selectin induc)
O=C(Cn1c(-c2ccccc2)c[n+]2ccsc12)c1ccc([N+](=O)[O-])cc1	FGF22 binding 43 (no result: E-selectin induc)
CCOC(=O)Cc1ccc(NC(=O)c2cccc([N+](=O)[O-])c2)cc1	none
O=C(Cn1c(=O)n(Cc2ccco2)c(=O)c2ccccc21)Nc1cccc(Cl)c1	Env fusion inh 95 (no result: E-selectin induc)
CCCCC(=NCCc1c(C)[nH]c2ccccc12)C1=C(O)CC(c2ccccc2)CC1=O (configuration not stated)	CFTR F508del cor 8.6 (no result: E-selectin induc)
O=C(O)c1cccc(N2C(=O)c3cccc(Oc4ccc(Cl)cc4)c3C2=O)c1	FGF22 binding 43.5 (no result: E-selectin induc)
CN1C[C@@H]2C[C@@H](C3=Cc4cc(Cl)ccc4OC3)N3CCC[C@@]23C1=O	none (no result: E-selectin induc, CFTR F508del cor)
Cc1ccc(S(=O)(=O)N[C@H]2C=C[C@H](CC(=O)N3CCc4ccccc4C3)O[C@@H]2CO)cc1	none
O=C1C(Cl)=C(O)C2(Cl)C(Cl)=C(Cl)C12Cl (configuration not stated)	FGF22 binding 1.4
C[C@@H]1CN([C@H](C)CO)S(=O)(=O)c2ccc(-c3cccc(F)c3)cc2O[C@@H]1CN(C)S(=O)(=O)c1ccccc1	Env fusion inh 107[16.7 µM]
CC=Cc1ccc2n(c1=O)C[C@@H]1[C@@H](CO)[C@H](C(=O)NCCc3ccncc3)N(CCC(F)(F)F)[C@H]21 (mixture of isomers)	none (no result: Env fusion inh)
NC(=O)[C@@H]1[C@H]2C(=O)O[C@H](c3ccccc3)[C@H](c3ccccc3)N2[C@H](c2ccccc2OCCO)[C@@]12C(=O)Nc1ccc(C#CCCO)cc12	none (no result: E-selectin induc)
COc1ccccc1CNC(=O)C[C@H]1C[C@@H]2c3cc(NC(=O)c4cccnc4)ccc3O[C@@H]2[C@@H](CO)O1	Env fusion inh 90[16.7 µM]
C[C@H]1CN([C@@H](C)CO)C(=O)c2cccc(NS(=O)(=O)c3ccc(F)cc3)c2O[C@@H]1CN(C)Cc1ccc(C(=O)Nc2ccccc2N)cc1	none (no result: Env fusion inh)
O=C(c1ccco1)N1CCN(c2nc(C(F)(F)F)nc3c2nnn3Cc2ccccc2)CC1	Env fusion inh 67 (no result: E-selectin induc, S100A4 inh HTS, CFTR F508del cor, FGF22 binding)

High-throughput results: PubChem, Broad Institute
